In ChEMBL document CHEMBL1142150, “Inhibitors of nonhousekeeping functions of the apicoplast defy delayed death in Plasmodium falciparum” (Antimicrob Agents Chemother, 2007) one finds IC50, MIC90 and Activity data, which are given here for 15 compounds.

Values after ≈ are worked out from the molar mass of the structure shown. Active and inactive are the calls of the source. The calls are words filed in the database; no cut-off is given here.

Assay [1] relates to Plasmodium falciparum. Nature of the assay: Inhibition of Plasmodium falciparum FCK2 growth as [3H]hypoxanthine uptake after 96 hrs. It is filed as functional, organism-based. A digest of the protocol: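 Ring-synchronized FCK2 at 2 to 3% hematocrit, 1 to 2% initial parasitemia, exposed to a range of inhibitor concentrations for the first 48 h only, in duplicate. [3H]hypoxanthine then added for a further 48 h, followed by harvest and scintillation counting. IC50/MIC90 from nonlinear fit of parasitemia relative to untreated (100%) against log concentration.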

For assay [2], the system named is Plasmodium falciparum. In words: Reduced apicoplast DNA/nuclear DNA ratio in Plasmodium falciparum FCK2 at 1 mM after 72 hrs by competitive PCR. It is filed as functional, organism-based. A digest of the protocol:
(§1)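 FCK2 cultures were treated for 72 h, then saponin-lysed, and genomic DNA was kit-purified. Competitive PCR for eftu (apicoplast) and fabI (nuclear) used deletion-mutant plasmid standards diluted in calf thymus DNA, run for 25 cycles at 95/50/72°C. Products were quantified by ethidium-stained gel densitometry, and copy number was taken at equal band intensity. Groups were compared by two-tailed Student t test.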

Assay [3] relates to Plasmodium falciparum. In words: Inhibition of Plasmodium falciparum FCK2 growth as [3H]hypoxanthine uptake after 48 hrs. It is filed as functional, organism-based. A digest of the protocol: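 Ring-synchronized FCK2 in human O+ erythrocytes, 2 to 3% hematocrit, 1 to 2% initial parasitemia. Cultured 48 h with [3H]hypoxanthine and a range of inhibitor concentrations, inhibitor refreshed in new medium every 24 h, in duplicate. Cells harvested onto glass fibre filters for scintillation counting. IC50/MIC90 from nonlinear fit of parasitemia relative to untreated (100%) against log concentration.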

The subject of assay [4] is Plasmodium falciparum. In words: Inhibition of fatty acid biosynthesis in Plasmodium falciparum FCK2 as decreased [1,2-14C]acetate uptake at 10 uM after 2 hrs. It is filed as functional, organism-based.
For assay [5], the system named is Plasmodium falciparum. Nature of the assay: Reduced apicoplast genome copy number in Plasmodium falciparum FCK2 after 48 hrs. It is filed as functional.
The test system of assay [6] is Plasmodium falciparum. Nature of the assay: Reduced apicoplast genome copy number in Plasmodium falciparum FCK2 after 96 hrs. It is filed as functional.
The subject of assay [7] is Plasmodium falciparum. Nature of the assay: Reduced apicoplast DNA/nuclear DNA ratio in Plasmodium falciparum FCK2 at 25 uM after 72 hrs by competitive PCR. It is filed as functional, organism-based.
Assay [8] relates to Plasmodium falciparum. Nature of the assay: Inhibition of Plasmodium falciparum FCK2 second cycle growth in erythrocytes at 48 hrs. It is filed as functional, organism-based. A digest of the protocol:
(§2)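 Ring-stage synchronized FCK2 (2–3% hematocrit, 1–2% parasitemia) was treated with an inhibitor dilution series for the first 48 h only, in duplicate. [3H]hypoxanthine was then added for a further 48 h (96 h total) before filter harvest and scintillation counting. Percent parasitemia was set relative to untreated controls, and IC50/MIC90 were fitted by nonlinear regression against log concentration.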

Assay [9] has as its system Plasmodium falciparum. Nature of the assay: Decrease in Plasmodium falciparum FCK2 in erythrocytes at 50 uM after 84 hrs. It is filed as functional, organism-based. An outline of the steps:
(§3)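 Ring-stage synchronized FCK2 in human O+ erythrocytes at 10% hematocrit and 3% starting parasitemia, with medium changed every 24 h. Inhibitor was present either throughout (96 h) or for the first 48 h only, in triplicate. Giemsa thin smears were read every 12 h, counting at least 10 fields of about 200 cells. Parasitemia is infected RBC over total RBC; parasites lacking an intact membrane or stained cytoplasm were scored dead.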

Assay [10] concerns Plasmodium falciparum. In words: Reduction in Plasmodium falciparum FCK2 in human blood cell culture after 96 hrs. Also on record: scale not given: the % may be the effect or the level left. It is filed as functional. An outline of the steps:
as §2

Assay [11] deals with Plasmodium falciparum. In words: Reduction in Plasmodium falciparum FCK2 in human erythrocyte culture after 48 hrs. It is filed as functional, organism-based. A digest of the protocol: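 FCK2 synchronized with sorbitol, at ring stage, in O+ erythrocytes (2–3% hematocrit, 1–2% parasitemia). Cells were exposed to an inhibitor dilution series with [3H]hypoxanthine for 48 h, with fresh inhibitor every 24 h, in duplicate. Harvested onto glass-fiber filters for scintillation counting. Parasitemia was taken relative to untreated (100%), and IC50/MIC90 were fitted by nonlinear regression against log concentration.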

In assay [12] the test system is Plasmodium falciparum. Nature of the assay: Reduced apicoplast DNA/nuclear DNA ratio in Plasmodium falciparum FCK2 at 100 uM after 72 hrs by competitive PCR. It is filed as functional. A digest of the protocol:
as §1

Assay [13] relates to Plasmodium falciparum. In words: Reduced apicoplast DNA/nuclear DNA ratio in Plasmodium falciparum FCK2 at 500 uM after 72 hrs by competitive PCR. It is filed as functional, organism-based.
Assay [14] has as its system Plasmodium falciparum. Nature of the assay: Decrease in Plasmodium falciparum FCK2 in erythrocytes at 5 uM after 84 hrs. It is filed as functional, organism-based. An outline of the steps: as §3
For assay [15], the system named is Plasmodium falciparum. In words: Reduced apicoplast DNA/nuclear DNA ratio in Plasmodium falciparum FCK2 at 100 nM after 72 hrs by competitive PCR. It is filed as functional, organism-based.
Assay [16] concerns Plasmodium falciparum. In words: Inhibition of fatty acid biosynthesis in Plasmodium falciparum FCK2 as [1,2-14C]acetate uptake during first asexual cycle at 10 uM after 24 hrs. It is filed as functional, organism-based.
Assay [17] relates to Plasmodium falciparum. Nature of the assay: Reduced apicoplast DNA/nuclear DNA ratio in Plasmodium falciparum FCK2 at 10 uM after 72 hrs by competitive PCR. It is filed as functional.

The IC50 is the concentration needed to halve the response being measured. Usually MIC90 stands for an inhibitory concentration at the 90% level, which refers to growth in some studies and to a panel of isolates in others. With `CC(=O)CC(=O)CCC(=O)O` [SUCCINYLACETONE], the IC50 in the assay with Plasmodium falciparum [1] was 17400 µM; in the assay on Plasmodium falciparum [3] it was 17800 µM. The MIC90 is 51300 µM (≈ 8110 µg/mL) with Plasmodium falciparum [1] and 58900 µM (≈ 9310 µg/mL) against Plasmodium falciparum [3]. In the assay on Plasmodium falciparum [2], the outcome was inactive.

In the case of `O=C(O)c1cc(Oc2ccc(C(F)(F)F)cc2Cl)ccc1[N+](=O)[O-]` [ACIFLUORFEN], in the assay with Plasmodium falciparum [1], half-maximal inhibition (IC50) was put at 457 µM and the MIC90 was 692 µM (≈ 250 µg/mL). In the assay on Plasmodium falciparum [3], this compound returned a 50% inhibitory concentration (IC50) of 525 µM and an MIC90 of 871 µM (≈ 315 µg/mL).

For the compound `Oc1cc(Cl)ccc1Oc1ccc(Cl)cc1Cl` [TRICLOSAN], the outcome in the assay with Plasmodium falciparum [4] was Active. Also, the values for the IC50 in the assay with Plasmodium falciparum [1] and in the assay with Plasmodium falciparum [3] were 1.2 µM and 1.1 µM, respectively. For the same compound, the MIC90 was 10.2 µM (≈ 2.95 µg/mL) in the assay on Plasmodium falciparum [1] and 15.8 µM (≈ 4.57 µg/mL) against Plasmodium falciparum [3]. Besides, the outcome in the assay with Plasmodium falciparum [5] and with Plasmodium falciparum [6] was inactive.

In the assay with Plasmodium falciparum [1], `CC(Oc1ccc(Oc2ccc(C(F)(F)F)cn2)cc1)C(=O)O` (stereo unspecified) [FLUAZIFOP] showed an IC50 of 1480 µM and an MIC90 of 5750 µM (≈ 1880 µg/mL). Further, in the assay with Plasmodium falciparum [3], the IC50 was 1550 µM and the MIC90 was determined as 6920 µM (≈ 2260 µg/mL).

Consider `Oc1ccc(Cl)cc1Oc1ccc(Cl)c2cccnc12`, for which the outcome in the assay with Plasmodium falciparum [7] was inactive.

As to `CN(C)[C@@H]1C(O)=C(C(N)=O)C(=O)[C@@]2(O)C(O)=C3C(=O)c4c(O)cccc4[C@@](C)(O)[C@H]3C[C@@H]12` [TETRACYCLINE], the result in the assay with Plasmodium falciparum [8] and with Plasmodium falciparum [9] was Active. The Activity in the assay on Plasmodium falciparum [10] was 10%; in the assay with Plasmodium falciparum [12], 0.1. Also, the IC50 with Plasmodium falciparum [1] was found to be 2.19 µM; in the assay on Plasmodium falciparum [3] it was 135 µM. The MIC90 was 26.9 µM (≈ 12 µg/mL) against Plasmodium falciparum [1] and 562 µM (≈ 250 µg/mL) with Plasmodium falciparum [3]. Besides, the outcome in the assay with Plasmodium falciparum [11] was inactive.

In the assay on Plasmodium falciparum [1], `C[C@@H]1C[C@H]2O[C@@H]2/C=C\C=C\C(=O)Cc2c(Cl)c(O)cc(O)c2C(=O)O1` [RADICICOL] showed a half-inhibitory concentration (IC50) of 5.6 µM and an MIC90 of 60.2 µM (≈ 22 µg/mL). Moreover, in the assay on Plasmodium falciparum [3], the midpoint of inhibition, the IC50, lay at 7.2 µM and the MIC90 came to 46.8 µM (≈ 17.1 µg/mL).

Regarding `CC(Oc1ccc(Oc2ncc(C(F)(F)F)cc2Cl)cc1)C(=O)O` (stereo unspecified) [HALOXYFOP], in the assay on Plasmodium falciparum [1], the IC50 was determined as 97.7 µM and the MIC90 turned out to be 346 µM (≈ 125 µg/mL). For the same compound, the outcome in the assay with Plasmodium falciparum [13] was inactive. In the assay on Plasmodium falciparum [3], this compound gave a concentration for half-maximal inhibition (IC50) of 107 µM and an MIC90 of 346 µM (≈ 125 µg/mL).

Consider `O=C(N[C@H](CO)[C@H](O)c1ccc([N+](=O)[O-])cc1)C(Cl)Cl` [CHLORAMPHENICOL], for which the outcome with Plasmodium falciparum [9] and with Plasmodium falciparum [11] was inactive. Moreover, the Activity in the assay on Plasmodium falciparum [10] was 10%. Further, the IC50 came to 11.2 µM in the assay on Plasmodium falciparum [1] and 417 µM in the assay with Plasmodium falciparum [3]. The MIC90 in the assay with Plasmodium falciparum [1] was 190 µM (≈ 61.6 µg/mL); with Plasmodium falciparum [3], 1020 µM (≈ 331 µg/mL).

Consider `CO[C@H]1/C=C/O[C@@]2(C)Oc3c(C)c(O)c4c(O)c(c(/C=N/N5CCN(C)CC5)c(O)c4c3C2=O)NC(=O)/C(C)=C\C=C\[C@H](C)[C@H](O)[C@@H](C)[C@@H](O)[C@@H](C)[C@H](OC(C)=O)[C@@H]1C` [RIFAMPIN], for which the result in the assay on Plasmodium falciparum [8] and in the assay on Plasmodium falciparum [14] was Active. Also, the Activity in the assay on Plasmodium falciparum [10] was 10%. The 50% inhibitory concentration (IC50) was 0.19 µM in the assay with Plasmodium falciparum [1] and 4.2 µM in the assay on Plasmodium falciparum [3]. In addition, the MIC90 was 2 µM (≈ 1.65 µg/mL) against Plasmodium falciparum [1] and 110 µM (≈ 90.2 µg/mL) with Plasmodium falciparum [3]. In the assay with Plasmodium falciparum [11], the result was inactive.

With `CCN(CC)CCCC(C)Nc1ccnc2cc(Cl)ccc12` (stereo unspecified) [CHLOROQUINE], the outcome in the assay on Plasmodium falciparum [15] was inactive. Further, the MIC90 in the assay with Plasmodium falciparum [1] and in the assay with Plasmodium falciparum [3] was 0.011 µM (≈ 0.00352 µg/mL) each time.

`C/C=C/C/C=C/CCC(=O)[C@H]1O[C@H]1C(N)=O` [CERULENIN]: the half-maximal inhibitory concentration (IC50) in the assay with Plasmodium falciparum [1] stood at 16.9 µM; in the assay with Plasmodium falciparum [3] it was 15.1 µM. Further, the MIC90 in the assay with Plasmodium falciparum [1] amounted to 52.3 µM (≈ 11.7 µg/mL); with Plasmodium falciparum [3], 64.9 µM (≈ 14.5 µg/mL).

In the case of `C[C@@H]1C[C@@H]([C@H](O)CC2CC(=O)NC(=O)C2)C(=O)[C@@H](C)C1` [CYCLOHEXIMIDE], in the assay on Plasmodium falciparum [15], the result was inactive. For the same compound, in the assay on Plasmodium falciparum [1], the midpoint of inhibition, the IC50, lay at 0.1 µM and the MIC90 stood at 0.48 µM (≈ 0.135 µg/mL). In the assay on Plasmodium falciparum [3], this compound had an IC50 of 0.15 µM and an MIC90 of 0.73 µM (≈ 0.205 µg/mL).

In the assay on Plasmodium falciparum [1], `CC(Oc1ccc(Oc2cnc3cc(Cl)ccc3n2)cc1)C(=O)O` (stereo unspecified) [QUIZALOFOP] gave a half-inhibitory concentration (IC50) of 676 µM and an MIC90 of 1950 µM (≈ 672 µg/mL). In the assay with Plasmodium falciparum [3], the IC50 was 575 µM and the MIC90 was 3090 µM (≈ 1070 µg/mL).

As for `CCC[C@@H]1C[C@@H](C(=O)N[C@@H]([C@H]2O[C@H](SC)[C@H](O)[C@@H](O)[C@H]2O)[C@H](C)Cl)N(C)C1` [CLINDAMYCIN], the Activity in the assay with Plasmodium falciparum [10] is 10%; in the assay with Plasmodium falciparum [5], 0.65; in the assay on Plasmodium falciparum [6] it was 0.42; in the assay with Plasmodium falciparum [17], 0.4. For the same compound, the IC50 turned out to be 0.0013 µM in the assay on Plasmodium falciparum [1] and 288 µM in the assay with Plasmodium falciparum [3]. Besides, the MIC90 in the assay with Plasmodium falciparum [1] worked out at 6 µM (≈ 2.55 µg/mL); against Plasmodium falciparum [3] it was 537 µM (≈ 228 µg/mL). For the same compound, the outcome with Plasmodium falciparum [11], in the assay with Plasmodium falciparum [14] and with Plasmodium falciparum [16] was inactive.
